From ChEMBL document CHEMBL5316309, “Discovery of BAY-390, a Selective CNS Penetrant Chemical Probe as Transient Receptor Potential Ankyrin 1 (TRPA1) Antagonist” (J Med Chem, 2023)
In brackets after ≈: the same amount, converted by molar mass. Activity calls are given as the source filed them.

Experiments:
[1] = biological target: Transient receptor potential cation channel subfamily A member 1 (Rattus norvegicus, UniProt Q6RI86); assay: Antagonist activity at rat TRPA1 channel expressed in CHO-K1 cells tagged with GCaMP6 by measuring calcium flux measured after 10 mins by FLIPR tetra analysis; assay type: cell-based
Chain of Transient receptor potential cation channel subfamily A member 1 (Rattus norvegicus, UniProt Q6RI86) (Q6RI86 whole entry): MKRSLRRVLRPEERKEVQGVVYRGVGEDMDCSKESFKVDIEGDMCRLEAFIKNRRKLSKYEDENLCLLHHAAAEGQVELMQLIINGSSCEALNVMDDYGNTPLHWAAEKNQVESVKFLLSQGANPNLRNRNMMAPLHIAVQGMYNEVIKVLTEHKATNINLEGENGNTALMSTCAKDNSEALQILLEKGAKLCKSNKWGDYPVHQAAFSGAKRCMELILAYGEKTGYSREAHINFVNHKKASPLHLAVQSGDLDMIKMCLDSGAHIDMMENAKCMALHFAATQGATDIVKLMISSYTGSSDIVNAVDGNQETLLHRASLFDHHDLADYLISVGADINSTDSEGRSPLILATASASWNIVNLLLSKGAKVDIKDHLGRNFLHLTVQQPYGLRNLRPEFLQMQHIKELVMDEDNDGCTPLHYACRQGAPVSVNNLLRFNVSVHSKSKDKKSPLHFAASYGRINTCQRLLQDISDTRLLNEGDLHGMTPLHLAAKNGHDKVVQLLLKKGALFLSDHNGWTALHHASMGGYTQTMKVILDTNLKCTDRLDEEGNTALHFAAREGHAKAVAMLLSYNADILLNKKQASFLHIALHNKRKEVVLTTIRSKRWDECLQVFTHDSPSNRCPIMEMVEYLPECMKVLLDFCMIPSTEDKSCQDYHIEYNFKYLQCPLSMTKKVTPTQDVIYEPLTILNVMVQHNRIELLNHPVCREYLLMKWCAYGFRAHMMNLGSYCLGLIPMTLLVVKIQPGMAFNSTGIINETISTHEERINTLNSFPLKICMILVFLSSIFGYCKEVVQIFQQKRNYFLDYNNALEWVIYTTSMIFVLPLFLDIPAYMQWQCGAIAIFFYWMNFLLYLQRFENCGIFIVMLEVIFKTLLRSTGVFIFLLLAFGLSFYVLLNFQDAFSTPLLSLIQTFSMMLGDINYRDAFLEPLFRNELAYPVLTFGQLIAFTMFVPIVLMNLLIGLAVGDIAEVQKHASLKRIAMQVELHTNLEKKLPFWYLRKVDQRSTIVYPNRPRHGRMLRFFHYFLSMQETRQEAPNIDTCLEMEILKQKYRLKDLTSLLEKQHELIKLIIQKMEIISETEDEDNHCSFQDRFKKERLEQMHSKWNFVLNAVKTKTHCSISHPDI

[2] = Mutagenecity in Salmonella typhimurium by Ames test; assay type: toxicity; details: salmonella sp.
[3] = biological target: T1, Transient receptor potential cation channel subfamily A member 1 (Homo sapiens, UniProt O75762); assay: Antagonist activity at human TRPA1 channel expressed in CHO-K1 cells tagged with GCaMP6 by measuring calcium flux measured after 10 mins by FLIPR tetra analysis; assay type: cell-based
T1 sequence (O75762 whole entry): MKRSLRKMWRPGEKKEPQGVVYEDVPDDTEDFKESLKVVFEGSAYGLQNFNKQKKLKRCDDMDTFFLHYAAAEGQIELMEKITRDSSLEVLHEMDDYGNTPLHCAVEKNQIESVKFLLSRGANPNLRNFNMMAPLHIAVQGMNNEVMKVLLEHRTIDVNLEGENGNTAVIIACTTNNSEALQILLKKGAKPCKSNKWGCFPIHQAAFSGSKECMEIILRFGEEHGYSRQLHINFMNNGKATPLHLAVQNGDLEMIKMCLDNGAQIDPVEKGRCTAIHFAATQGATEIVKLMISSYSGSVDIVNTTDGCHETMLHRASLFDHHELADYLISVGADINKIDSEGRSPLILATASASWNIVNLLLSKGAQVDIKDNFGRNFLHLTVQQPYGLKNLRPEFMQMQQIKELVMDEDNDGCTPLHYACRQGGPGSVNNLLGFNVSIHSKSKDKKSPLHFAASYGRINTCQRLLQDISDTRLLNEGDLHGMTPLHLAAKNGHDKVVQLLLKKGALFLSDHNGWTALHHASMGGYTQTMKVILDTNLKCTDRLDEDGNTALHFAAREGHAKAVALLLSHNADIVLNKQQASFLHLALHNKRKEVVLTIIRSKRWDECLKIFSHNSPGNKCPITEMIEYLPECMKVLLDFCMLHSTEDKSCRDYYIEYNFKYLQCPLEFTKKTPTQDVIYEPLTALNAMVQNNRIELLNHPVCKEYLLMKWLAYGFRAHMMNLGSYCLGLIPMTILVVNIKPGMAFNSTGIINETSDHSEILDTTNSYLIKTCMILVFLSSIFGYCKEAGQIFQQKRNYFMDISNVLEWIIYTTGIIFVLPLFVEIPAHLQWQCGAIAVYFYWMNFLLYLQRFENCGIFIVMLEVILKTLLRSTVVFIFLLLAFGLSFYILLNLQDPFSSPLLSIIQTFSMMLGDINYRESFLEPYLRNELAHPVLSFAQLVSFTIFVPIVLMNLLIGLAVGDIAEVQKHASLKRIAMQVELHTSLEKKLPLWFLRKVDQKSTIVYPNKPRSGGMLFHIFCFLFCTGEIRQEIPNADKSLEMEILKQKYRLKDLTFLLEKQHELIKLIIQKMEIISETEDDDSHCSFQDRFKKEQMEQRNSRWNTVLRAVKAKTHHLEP

[4] = Lipophilicity, logD of compound; assay type: physicochemical; details: octanol/water
[5] = biological target: T1, Transient receptor potential cation channel subfamily A member 1; assay: Antagonist activity at human wildtype TRPA1 channel expressed in CHO-K1 cells tagged with GCaMP6 by measuring calcium flux measured after […] by FLIPR tetra analysis; assay type: cell-based
[6] = Solubility of the compound in PBS buffer at pH 6.5; assay type: physicochemical
[7] = Fraction unbound in human; assay type: ADME
[8] = Fraction unbound in mouse; assay type: ADME, organism-based; details: in vivo
[9] = Metabolic stability in rat hepatocytes; assay type: ADME, cell-based, Hepatocyte
[10] = Metabolic stability in rat blood assessed as clearance; assay type: ADME, tissue-based
[11] = Permeability form apical to basolateral side in human Caco2 cells; assay type: ADME, cell-based; details: caco-2
[12] = Efflux ratio of permeability in human Caco2 cells; assay type: ADME, cell-based; details: caco-2
[13] = Fraction unbound in Sprague-Dawley rat; assay type: ADME
Rattus norvegicus [14] = assay: Protective activity in cinnamaldehyde induced nocifensive behaviour Sprague-Dawley rat model assessed as reduction in number of flinches treated with cinnamaldehyde followed compound addition at 3 to 30 mg/kg, po measured after 1 hr measured by Dunnert's post hoc test; assay type: functional, organism-based; details: dose 3-30 mg/kg
How it was run: (§1)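 Male Sprague Dawley rats, 175–200 g, dosed orally in 10% DMSO/40% Solutol/50% water 1 h before intraplantar injection of 50 μL cinnamaldehyde at 5 mM. Flinch number and licking duration scored blinded for 5 min. One-way ANOVA with Dunnett versus vehicle.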

Rattus norvegicus [15] = assay: Protective activity in cinnamaldehyde induced nocifensive behaviour Sprague-Dawley rat model assessed as reduction in paw licking treated with cinnamaldehyde followed compound addition at 3 to 30 mg/kg, po measured after 1 hr measured by Dunnert's post hoc test; assay type: functional, organism-based; details: dose 3-30 mg/kg; how it was run: as §1
Plasma [16] = assay: Free plasma concentration in cinnamaldehyde induced nocifensive behaviour Sprague-Dawley rat model treated with cinnamaldehyde followed compound addition at 3 to 30 mg/kg, po measured after 1 hr; assay type: functional; details: dose 3-30 mg/kg
How it was run: (§2)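 Free plasma level taken 1 h after oral dosing (3, 10, 30 mg/kg) in the rat intraplantar cinnamaldehyde nocifensive model.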

Plasma [17] = assay: Free plasma concentration in cinnamaldehyde induced nocifensive behaviour Sprague-Dawley rat model at 10 mg/kg, po; assay type: functional; details: time 1 hrs; how it was run: as §2
Plasma [18] = assay: Free plasma concentration in cinnamaldehyde induced nocifensive behaviour Sprague-Dawley rat model treated at 3 to 30 mg/kg, po for 1 hr followed by cinnamaldehyde addition; assay type: functional; details: dose 3-30 mg/kg; how it was run: as §2
Rattus norvegicus [19] = assay: Reversal of complete Freund's adjuvant induced mechanical hyperalgesia in Sprague-Dawley rat assessed as paw withdrawal threshold treated with CFA for 24 hrs followed by compound addition at 3 to 30 mg/kg, po measured after 2 to 4 hrs by Dunnett's post hoc test; assay type: functional, organism-based; details: dose 3-30 mg/kg, time 2-4 hrs
How it was run: (§3)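 Male Sprague Dawley rats, 175–200 g, given intraplantar CFA in one hind paw. Oral dose once 24 h later in 10% DMSO/40% Solutol/50% water. Paw withdrawal threshold to pressure measured blinded on CFA and contralateral paws before CFA, at 24 h (predrug) and 2 and 4 h postdose. Two-way repeated-measures ANOVA, then Dunnett versus vehicle.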

Rattus norvegicus [20] = assay: Anti-inflammatory activity in complete Freund's adjuvant induced mechanical hyperalgesia in Sprague-Dawley rat assessed as reduction of mechanical hyperalgesia treated with CFA for 24 hrs followed by compound addition at 10 to 30 mg/kg, po measured after 2 hrs by Dunnett's post hoc test; assay type: functional, organism-based; details: dose 10-30 mg/kg; how it was run: as §3
Rattus norvegicus [21] = assay: Anti-inflammatory activity in complete Freund's adjuvant induced mechanical hyperalgesia in Sprague-Dawley rat assessed as reduction of mechanical hyperalgesia treated with CFA for 24 hrs followed by compound addition at 30 mg/kg, po measured after 4 hrs by Dunnett's post hoc test; assay type: functional, organism-based; how it was run: as §3
Plasma [22] = assay: Free plasma concentration in cinnamaldehyde induced nocifensive behaviour Sprague-Dawley rat treated with CFA for 24 hrs followed by compound addition at 3 mg/kg, po measured after 4.5 hrs; assay type: functional
How it was run: (§4)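 Unbound plasma level taken 4.5 h after oral dosing (3, 10, 30 mg/kg), given 24 h after intraplantar CFA in rats.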

Plasma [23] = assay: Free plasma concentration in cinnamaldehyde induced nocifensive behaviour Sprague-Dawley rat treated with CFA for 24 hrs followed by compound addition at 10 mg/kg, po measured after 4.5 hrs; assay type: functional; how it was run: as §4
Plasma [24] = assay: Free plasma concentration in cinnamaldehyde induced nocifensive behaviour Sprague-Dawley rat treated with CFA for 24 hrs followed by compound addition at 30 mg/kg, po measured after 4.5 hrs; assay type: functional; how it was run: as §4
Rattus norvegicus [25] = assay: Antiallodynic activity against spinal nerve ligation neuropathic pain Sprague-Dawley rat model assessed as reversal of mechanical allodynia administered at 90 mg/kg, po bid measured after 6 days post SNL surgery; assay type: functional, organism-based; details: time 6.0 day
Rattus norvegicus [26] = assay: Antiallodynic activity against spinal nerve ligation neuropathic pain Sprague-Dawley rat model assessed as reversal of mechanical allodynia administered at 30 mg/kg, po bid for 10 days from day 15 to day 24 post SNL surgery; assay type: functional, organism-based; details: time <= 10.0 day
How it was run: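 Male Sprague Dawley rats, 100–120 g, had spinal nerve ligation under isoflurane. Oral dosing b.i.d. on days 15–24 post surgery in DMSO/Solutol/water 10/40/50 at 5 mL/kg; gabapentin 30 mg/kg q.d. as control. Von Frey up-and-down thresholds, blinded, on both hind paws at day 11 (baseline) and days 15, 18, 21, 24, 2 h after morning dose. Kruskal–Wallis with Dunn versus vehicle.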

Plasma [27] = assay: Unbound plasma concentration in spinal nerve ligation neuropathic pain Sprague-Dawley rat model administered at 30 mg/kg, po bid for 10 days from day 15 to day 24 post SNL surgery measured after […] of last dose; assay type: functional; details: time 242.5 hrs
Plasma [28] = assay: Unbound plasma concentration in spinal nerve ligation neuropathic pain Sprague-Dawley rat model administered at 90 mg/kg, po bid for 10 days from day 15 to day 24 post SNL surgery measured after […] of last dose; assay type: functional; details: time 242.5 hrs
[29] = Fraction unbound in guniea pig; assay type: ADME, Cavia porcellus; details: guinea pig
[30] = Unbound brain concentration in spinal nerve ligation neuropathic pain Sprague-Dawley rat model administered at 30 mg/kg, po bid for 10 days from day 15 to day 24 post SNL surgery measured after 2 to 8 hrs of last dose
[31] = Unbound brain concentration in spinal nerve ligation neuropathic pain Sprague-Dawley rat model administered at 90 mg/kg, po bid for 10 days from day 15 to day 24 post SNL surgery measured after 2 to 8 hrs of last dose

COc1cc(N[C@@H]2CCCC[C@]2(O)C(F)(F)F)ccc1F [BAY-9897]
IC50 [1]: > 25000 nM | Activity [2]: Non-Toxic | IC50 [3]: > 25000 nM

O[C@]1(C(F)(F)F)CCCC[C@H]1Cc1csc(Cl)c1
IC50 [1]: 130 nM | logD [4]: 4.3

CC1(C)CCCC(O)(C(F)(F)F)C1Cc1cccc(F)c1 (mixture of isomers)
IC50 [1]: 3800 nM | IC50 [3]: 750 nM

N#Cc1cc(C[C@@H]2CCCC[C@]2(O)C(F)(F)F)cs1
IC50 [1]: 620 nM | logD [4]: 3.2

Cc1cc2[nH]ncc2cc1-c1ccccc1C(F)(F)F
IC50 [5]: 14 nM

O[C@]1(C(F)(F)F)CCCC[C@H]1Nc1ccc(F)c(Cl)c1
IC50 [1]: 680 nM | Activity [2]: Non-Toxic | logD [4]: 3.4

O[C@]1(C(F)(F)F)CCCC[C@H]1Nc1ccc(F)cc1 [BAY-390]
Activity [2]: Non-Toxic | logD [4]: 3 | solubility [6]: 56 µg/mL (≈ 202 µM) | IC50 [5]: 35 nM | fraction unbound [7]: 0.12 | fraction unbound [8]: 0.081 | Stability [9]: Stable | CL [10]: 40 mL/min/kg | permeability [11]: 29.3 ×10⁻⁶ cm/s | Ratio [12]: 0.6 | fraction unbound [13]: 0.06 | Activity (Rattus norvegicus [14]): Active | Activity (Rattus norvegicus [15]): Active | Cp(f) (Plasma [16]): 10 nM | Cp(f) (Plasma [17]): 35 nM | Cp(f) (Plasma [18]): 115 nM | Activity (Rattus norvegicus [19]): Active | Activity (Rattus norvegicus [20]): Active | Activity (Rattus norvegicus [21]): Active | Cp(f) (Plasma [22]): 7 nM | Cp(f) (Plasma [23]): 10 nM | Cp(f) (Plasma [24]): 103 nM | Activity (Rattus norvegicus [25]): Active | Activity (Rattus norvegicus [26]): inactive | Cp(f) (Plasma [27]): 115 nM | Cp(f) (Plasma [28]): 201 nM | fraction unbound [29]: 0.097 | unbound brain concentration [30]: 33 nM | unbound brain concentration [31]: 61 nM

O[C@@]1(C(F)(F)F)CCCC[C@@H]1Cc1ccc(F)cc1
logD [4]: 3.8

O[C@]1(C(F)(F)F)CCCC[C@H]1Cc1ccncc1
IC50 [1]: 5300 nM

N#Cc1ccc(N[C@@H]2CCCC[C@]2(O)C(F)(F)F)cc1
IC50 [1]: 1300 nM | Activity [2]: Non-Toxic

O[C@]1(C(F)(F)F)CCCC[C@H]1Nc1cccc(F)c1
IC50 [1]: 950 nM | Activity [2]: Non-Toxic

O=C1c2ccc(F)cc2CN1[C@@H]1CCCC[C@]1(O)C(F)(F)F
logD [4]: 2.6

O=C(N[C@@H]1CCCC[C@]1(O)C(F)(F)F)c1ccc(F)cc1
IC50 [1]: 15000 nM

Cc1ccc(CC2C(C)(C)CCCC2(O)C(F)(F)F)cc1 (mixture of isomers)
IC50 [1]: > 12500 nM | IC50 [3]: 1270 nM

C[C@@H](C(=O)Nc1ccnc(-c2cnc(N3CCC[C@H]3C(F)(F)F)nc2)n1)n1cnc2c1c(=O)n(C)c(=O)n2C
IC50 [5]: 64 nM

CN([C@@H]1CCCC[C@]1(O)C(F)(F)F)S(=O)(=O)c1ccc(F)cc1
IC50 [1]: 16000 nM | logD [4]: 3.1

COCCCOc1cccc([C@H]2NC(=S)Nc3c2oc2ncccc32)c1
IC50 [5]: 67 nM

O[C@]1(C(F)(F)F)CCCC[C@H]1Cc1ncc(Cl)s1
IC50 [1]: 1200 nM

COc1ccc(CC2C(C)(C)CCCC2(O)C(F)(F)F)cc1 (mixture of isomers)
IC50 [1]: > 12500 nM | IC50 [3]: > 12500 nM

CC1(C)CCCC(O)(C(F)(F)F)C1Cc1ccc(C#N)cc1 (mixture of isomers)
IC50 [1]: 7570 nM | IC50 [3]: 390 nM
